# In the library only some 3.5% were active in any assay of this set; here they are far more common.
# MrgX1 antag: antagonists of human MrgX1 receptor, primary screen, HEK293 cells, Fluo-4 calcium flux. B-score at 10 µM. AID 588676, 2011. hit rate 1.3% among 310,000. Mas-related G-protein coupled receptor member X1 (Homo sapiens), Q96LB2. BAM8-22 antagonism; hits give low values;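 active = calcium-response B-score plate-corrected more than 3 library SD below zero, starting fluorescence within 5 deviations, no agonist response on first addition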;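 note: peak minus trough fluorescence over baseline after final BAM8-22 challenge near maximal dose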
# Target sequence (Q96LB2 whole entry, looked up): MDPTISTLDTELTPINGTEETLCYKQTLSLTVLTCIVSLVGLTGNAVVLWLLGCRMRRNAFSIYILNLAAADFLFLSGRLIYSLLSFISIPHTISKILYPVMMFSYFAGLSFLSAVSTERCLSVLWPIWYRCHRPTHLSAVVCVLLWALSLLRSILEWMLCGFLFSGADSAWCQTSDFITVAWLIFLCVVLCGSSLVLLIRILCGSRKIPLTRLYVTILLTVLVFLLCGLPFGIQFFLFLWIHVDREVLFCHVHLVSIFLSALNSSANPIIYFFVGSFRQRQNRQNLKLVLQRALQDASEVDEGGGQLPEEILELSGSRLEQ
# RGS4 inh: RGS4 inhibitors, primary screen, cell-based, HEK293 M3R inducible RGS4, calcium flux | Regulator of G-protein signaling 4 (Homo sapiens), P49798 | Fluo-4 calcium flux; hits give high values; triggered by carbachol at its EC20 | B-score at 10 µM | hit rate 0.45% among 310,000 | AID 463165, 2010;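 active = B-score, a plate-corrected calcium signal, over three deviations above library mean, with baseline fluorescence within five deviations of library mean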;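 note: RGS4 expression induced by doxycycline in cells with stable M3 receptor; B-score is computed from the integrated fluorescence ratio over baseline after carbachol; higher B-score means a larger calcium signal and so more RGS4 inhibition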
# Target sequence (P49798 whole entry, looked up): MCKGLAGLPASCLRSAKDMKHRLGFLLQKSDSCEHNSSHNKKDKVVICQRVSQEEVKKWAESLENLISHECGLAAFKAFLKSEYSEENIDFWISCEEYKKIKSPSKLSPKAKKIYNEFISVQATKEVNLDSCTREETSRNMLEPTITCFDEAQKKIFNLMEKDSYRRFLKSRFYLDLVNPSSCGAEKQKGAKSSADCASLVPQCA
# MrgX1 allo act: positive allosteric modulators of MrgX1, primary screen, HEK293 cells, Fluo-4 calcium flux. FDSS; hits give high values. B-score at 10 µM. hit rate 0.63% among 310,000;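 active = plate-corrected calcium response at least 3 library SD above typical, normal starting fluorescence, not activating the receptor alone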;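 note: compound read alongside a low EC10 to EC30 dose of BAM8-22 agonist; peak minus trough fluorescence over baseline measured at the second addition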
# MrgX1 ag: agonists of human MrgX1 receptor, primary screen, HEK293 cells, Fluo-4 calcium flux; Fluo-4 calcium fluorescence, agonist mode; hits give high values; B-score at 10 µM; hit rate 0.44% among 310,000; AID 588627, 2011;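 active = calcium response B-score plate-corrected fluorescence ratio at least 3 library SD, with starting fluorescence B-score inside 5 SD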
#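 Assay system: stable human MrgX1 HEK293 cell line. Quantity: 15,000 cells per well. Schedule: cells plated overnight, dye loaded 0.5 h 37 °C, 0.5 h room temperature. Detection: Fluo-4 NW calcium-flux fluorescence, kinetic read. Read-out basis: peak-minus-minimum fluorescence over baseline, converted to B scores. Control set: positive and negative control wells on each plate.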
# RGS4 pot: RGS4 potentiators or activators, primary screen, cell-based, HEK293 M3R inducible RGS4, calcium flux; carbachol calcium flux Fluo4; hits give low values; B-score at 10 µM; hit rate 0.92% among 310,000; AID 463111, 2010;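 active = B-score of the integrated calcium signal more than 4 SD below the library mean, with starting fluorescence not abnormally high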;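 note: negative B-score means reduced calcium response which marks RGS4 activation or potentiation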
#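 Assay system: Inducible-RGS4 HEK293 cells carrying M3 receptor | Schedule: Compound preincubation 20 min at room temperature before agonist | Signal: Kinetic calcium fluorescence imaging with Fluo4-AM dye, 2 µM | Read-out basis: B score from integrated fluorescence ratio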
# RGS4 inh valid: enhanced carbachol calcium response, M3R/RGS4 cells, RGS4 inhibitor project, cell-based, validation screen, HEK293 M3R/RGS4, calcium flux; shares compounds with RGS4 inh; carbachol calcium Fluo-4 fluorescence; carbachol added at its EC20; 0 = buffer wells, 100 = carbachol control; calcium response, % at 10 µM; hit rate 65% among 1,700;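 active = duplicate-averaged calcium response above the buffer-only control mean plus 5 SD of those controls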;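 note: integrated fluorescence ratio F max minus min over baseline F0; higher response in RGS4-induced cells means RGS4 inhibition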
# M3R Ca ctr: carbachol calcium response in non-induced M3R cells, confirmation, counter-screen for RGS4 inhibitor project, cell-based, HEK293 M3R. shares compounds with RGS4 inh. carbachol calcium Fluo-4; submaximal (EC20) carbachol stimulus; buffer wells 0%, carbachol control wells 100%. activity (percent), % at 10 µM. hit rate 20% among 1,900. AID 493000, 2010; call rule not given here;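 note: RGS4 induction absent so cells express M3R without RGS4; higher means more calcium signal and flags a non-specific hit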
# M3R basal Ca ctr: signal in non-induced cells without carbachol, RGS4 inhibitor counter-screen; hit rate 22% among 1,900; shares compounds with RGS4 inh; calcium response (agonist-mode artifact), % at 10 µM; HEK293 M3R/RGS4 non-induced, Fluo-4 calcium, no carbachol; normalised: buffer wells 0%, carbachol wells 100%;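 active = duplicate-averaged calcium rise in uninduced cells above buffer wells' mean plus 5 SD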
# * hit, by the source's call; i = inactive; . = no result shown.
SMILES,MrgX1 antag,RGS4 inh,MrgX1 allo act,MrgX1 ag,RGS4 pot,RGS4 inh valid,M3R Ca ctr,M3R basal Ca ctr
COc1ccc(C(CC(=O)Nc2cc([N+](=O)[O-])ccc2OC)c2ccccc2)cc1 (centres undefined),i,i,i,i,i,.,.,.
N#CC1=C(N)N2C(=C(C#N)C1c1ccccc1)Sc1ccccc12 (centres undefined),i,i,i,i,i,.,.,.
CCOC(=O)[C@@H]1[C@H]2COc3ccccc3[C@H]2N2C(=O)N(c3cccc(Cl)c3)C(=O)[C@@]12C,i,6.5*,i,i,i,36%*,32%*,i
Cc1c(/C=N/NC(=O)CNc2ccccc2)c2ccccn2c1C(=O)c1ccccc1,i,i,i,i,i,i,i,16%*
COc1ccccc1CNC(=O)CSc1cc(=O)n(C)c2ccccc12,i,i,i,i,i,.,.,.
COC(=O)Nc1ccc(=O)n(Cc2c(Cl)cccc2Cl)c1,i,i,i,i,i,.,i,i
O=C(Nc1ccc(Cl)c(C(F)(F)F)c1)C(=O)N1CCCCC1,i,i,i,i,i,.,.,.
CCNC(=O)/C(C#N)=C/c1c(N2CCN(Cc3ccc4c(c3)OCO4)CC2)nc2c(C)cccn2c1=O,i,i,i,i,i,.,.,.
Fc1ccc(CNC(=S)NC2CCCC2)cc1,i,i,i,i,i,.,.,.
Cc1c(C)n(Cc2ccc(F)cc2)c2ccc(C(=O)N3CCN(c4ccccn4)CC3)cc12,i,i,i,i,i,.,.,.
CCc1ccc(S(=O)(=O)Nc2ccc(O)c3c(=O)cc(-c4ccccc4Cl)oc23)cc1,i,i,i,i,i,.,.,.
CCCOc1ccc(/C=c2\sc3nc(-c4ccco4)nn3c2=O)cc1OCC,i,i,i,i,i,i,i,154%*
O=C(C1CCC(C(=O)N2CCc3ccccc32)CC1)N1CCc2ccccc21 (centres undefined),i,i,i,i,i,.,.,.
COc1cc(/C=C2\S/C(=N/S(=O)(=O)c3ccccc3)NC2=O)c([N+](=O)[O-])cc1OC,i,6.8*,i,i,i,30%*,68%*,i
COc1ccc(-c2csc(NC(C)c3nc4cc(Cl)c(N5CCCCC5)cc4n3CCOCCO)n2)cc1 (centres undefined),i,i,i,i,i,i,i,i
CCOC(=O)[C@@H]1[C@H]2COc3cc(OC)ccc3[C@H]2N2C(=O)N(c3cccc(Cl)c3)C(=O)[C@@]12C,i,i,i,i,i,i,i,i
CC1(C)Cc2c(C#N)c(N3CCCC3)nc(-c3ccco3)c2CO1,i,8.5*,i,i,i,6.0%*,i,13%*
Cc1cc(C)c2sc(N(CCCN(C)C)C(=O)c3ccc(S(=O)(=O)N4CCCc5ccccc54)cc3)nc2c1,i,i,i,i,i,.,.,.
Cc1ccc(C(=O)N2CCC3(CC2)Oc2ccc(F)cc2C(=O)C32CC(c3ccc(Cl)cc3)=NO2)s1 (centres undefined),i,i,i,i,i,.,.,.
COc1ccc(-c2oc3ccccc3c2C(=O)OCc2ccccc2OC)cc1,i,i,i,i,i,.,.,.
CC(c1ccccn1)N(C)C(=O)c1ccc2nc(Cc3ccccc3F)oc2c1 (centres undefined),i,i,i,i,i,.,.,.
CCOC(=O)C1CCCN(Cc2cc(=O)oc3cc(C)ccc23)C1 (centres undefined),i,i,i,i,i,i,i,10%*
O=C(CSc1nnc(SCc2ccc(Cl)cc2)s1)N/N=C/c1c[nH]c2ccccc12,i,i,i,i,i,.,i,i
CC(=O)C1=C(C)OC(N)=C(C#N)C1c1cccc([N+](=O)[O-])c1 (centres undefined),i,7.2*,i,i,i,i,i,i
CC(C)C(=O)N1CCN(c2nc(-c3ccc(Cl)cc3)cs2)CC1,i,5.5*,i,i,i,18%*,i,i
SMILES,MrgX1 antag,RGS4 inh,MrgX1 allo act,MrgX1 ag,RGS4 pot,RGS4 inh valid,M3R Ca ctr,M3R basal Ca ctr
CCOC(=O)N1CCN(Cc2cn[nH]c2-c2ccc(-c3ccccc3)cc2)CC1,i,6.4*,i,i,i,5.5%*,i,i
COc1nn(-c2ccccc2)c(=O)c(Cl)c1Cl,i,5*,i,i,i,10%*,i,i
COc1ccc(OC)c(NC(=O)c2cc(-c3cc(Cl)ccc3O)n[nH]2)c1,i,i,i,i,i,.,.,.
O=C1/C(=C/c2ccc([N+](=O)[O-])cc2)C=C(c2ccccc2)N1c1ccccc1,i,i,i,i,i,i,i,i
Cc1ccccc1CC1(CO)CCCN(Cc2cn[nH]c2-c2ccccc2)C1 (centres undefined),i,i,i,i,i,.,.,.
C/C(=N\NC(=O)c1nnn(-c2nonc2N)c1CN(C)c1ccccc1)c1cccnc1,i,i,i,i,i,.,.,.
Cc1ccc(C(=O)C2C(c3ccc(-c4ccccc4[N+](=O)[O-])o3)NC(=O)NC2(O)C(F)(F)F)cc1 (centres undefined),i,i,i,i,i,.,i,i
O=C(Nc1nc(-c2ccc(-c3ccccc3)cc2)cs1)C1=COCCO1,i,i,i,i,i,.,i,i
O=C(CN1C(=O)C(=O)c2ccccc21)c1ccccc1,i,i,i,i,i,.,.,.
CCNc1nc(NCC)n2c(SCC(=O)Nc3ccccc3C(F)(F)F)nnc2n1,i,i,i,i,i,.,.,.
O=[N+]([O-])/C=C/c1cn(Cc2ccccc2)c2ccccc12,i,16*,i,i,i,35%*,i,88%*

# High-throughput results: PubChem, Johns Hopkins Ion Channel Center
